According to paper PMC4899155 (Molecular pharmaceutics, 2016):

Experiments:
Jurkat cells [1] = assay: IL-2 ELISA assay in PMA/PHA stimulated Jurkat cells; type: cell-based, human; conditions: for IL-2 secretion: PMA/PHA stimulated Jurkat cells
Method in brief: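 Jurkat cells were kept in RPMI 1640 with L-glutamine and 10% FBS at 37°C, 5% CO2, about 10^6 cells/ml. […] After 15 min, a PHA (25 μg/mL)/PMA (1.25 μg/ml) mixture in PBS:DMSO (80:1) was added and cells were incubated 24 h at 37°C. Supernatant IL-2 was measured by human IL-2 ELISA.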

Jurkat cells [2] = assay: Intracellular calcium assay; type: cell-based, human
[3] = Metabolic stability in human liver microsomes; type: in vitro ADME
[4] = Metabolic stability in mouse liver microsomes; type: in vitro ADME
[5] = Metabolic stability in human S9 fraction; type: in vitro ADME; conditions: 1 hour incubation
[6] = Metabolic stability in mouse S9 fraction; type: in vitro ADME; conditions: 1 hour incubation
[7] = Stability in mouse plasma; type: in vitro ADME
[8] = Single dose pharmacokinetic study in mice; type: in vivo; conditions: 5 mg/kg i.p.
Method in brief: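 Mice received a single 5 mg/kg i.p. dose of test compound in 10% DMSO, 40% propylene glycol and 50% PBS. Compound levels were followed over time in brain, lung and blood, with N = 3.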

[9] = Blood concentration under repeated dosing / osmotic minipump in Ova S/C mice; type: in vivo, Balb/c mice
Method in brief: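 Ova-sensitized/challenged Balb/c mice received test compound by surgically implanted osmotic minipump at 20 mg/kg/day for 7 days, or by two i.p. injections daily over the 5-day challenge period. Blood concentration was taken on the day of airway hyper-responsiveness measurement (day 28).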

Balb/c mice = assay: Rotarod assay; type: in vivo, mouse; conditions: 10 minutes after injection, 15 rpm
Ova S/C Balb/c mice [10] = assay: Airway hyper-responsiveness to methacholine; type: in vivo, mouse
Method in brief: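 Male Balb/c mice were sensitized i.p. with 2 mg/kg/d ovalbumin in 2 mg alum on days 0, 7 and 14, then challenged intranasally with 1 mg/kg/d ovalbumin on days 23–27. Dosing was by i.p. injection 40 min before testing, or twice daily during challenge. The dexamethasone control was 4 mg/kg i.p. daily for 8 days. sRaw was measured versus aerosolized methacholine (mg/ml) in conscious mice (4-7/group, mean ± SEM).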

Ova S/C Balb/c mice [11] = assay: Mucin volume density; type: in vivo, mouse
Method in brief: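 Ova-sensitized/challenged Balb/c mice were dosed as single 20 mg/kg i.p. 40 min before analysis, twice-daily 20 mg/kg i.p. for 5 days, osmotic pump 20 mg/kg/day for 7 days, or dexamethasone 4 mg/kg daily for 8 days. Formalin-perfused lungs were cut into 5 μm paraffin sections and stained with periodic acid fluorescent Schiff. Mucin area in axial-bronchus epithelium per basement-membrane length was normalized to control and Ova groups (5-7 mice/group).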

Ova S/C Balb/c mice [12] = assay: Airway eosinophilia; type: in vivo, mouse
Jurkat cells [13] = assay: Automated patch-clamp electrophysiology for Jurkat cells; type: cell-based, human; conditions: in the presence of an EC3 concentration of GABA (0.3 μM)
[14] = test system: guinea pig tracheal rings; assay: Guinea pig airway smooth muscle organ bath; type: cell-based; conditions: 100 μM, rings contracted with 1 μM substance P, compared to vehicle
α4β3γ2 GABAAR = α4β3γ2 GABAAR (Homo sapiens, UniProt P18507+P48169); conditions: α4β3γ2 ref 27; cited from earlier work
Chain of α4β3γ2 GABAAR (P48169 36-554): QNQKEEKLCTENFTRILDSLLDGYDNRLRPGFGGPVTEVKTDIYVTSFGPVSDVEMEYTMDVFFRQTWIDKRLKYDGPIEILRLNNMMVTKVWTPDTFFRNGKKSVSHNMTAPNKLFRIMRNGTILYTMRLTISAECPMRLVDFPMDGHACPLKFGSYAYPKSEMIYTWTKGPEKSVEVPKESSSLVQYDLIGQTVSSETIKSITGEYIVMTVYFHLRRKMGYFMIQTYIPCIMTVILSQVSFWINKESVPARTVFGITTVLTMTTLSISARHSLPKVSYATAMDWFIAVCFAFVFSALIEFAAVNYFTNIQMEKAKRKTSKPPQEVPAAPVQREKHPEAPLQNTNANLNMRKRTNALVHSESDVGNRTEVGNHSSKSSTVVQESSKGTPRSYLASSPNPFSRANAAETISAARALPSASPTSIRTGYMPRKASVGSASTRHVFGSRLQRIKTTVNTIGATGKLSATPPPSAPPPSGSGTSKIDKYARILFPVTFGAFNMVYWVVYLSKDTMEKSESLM
Chain of α4β3γ2 GABAAR (P28472 26-473 partner): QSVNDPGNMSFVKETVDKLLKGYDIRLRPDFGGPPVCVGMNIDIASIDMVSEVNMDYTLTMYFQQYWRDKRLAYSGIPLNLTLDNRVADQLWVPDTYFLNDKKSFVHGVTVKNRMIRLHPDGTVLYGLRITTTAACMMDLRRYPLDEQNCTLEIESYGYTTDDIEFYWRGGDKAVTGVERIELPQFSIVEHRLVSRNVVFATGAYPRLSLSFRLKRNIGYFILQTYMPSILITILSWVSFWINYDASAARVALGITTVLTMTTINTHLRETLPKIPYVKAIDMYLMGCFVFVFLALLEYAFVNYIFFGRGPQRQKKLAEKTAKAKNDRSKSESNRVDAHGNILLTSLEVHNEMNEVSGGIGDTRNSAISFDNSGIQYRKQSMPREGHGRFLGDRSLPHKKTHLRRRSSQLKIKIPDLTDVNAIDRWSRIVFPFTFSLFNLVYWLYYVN
Chain of α4β3γ2 GABAAR (P18507 40-475): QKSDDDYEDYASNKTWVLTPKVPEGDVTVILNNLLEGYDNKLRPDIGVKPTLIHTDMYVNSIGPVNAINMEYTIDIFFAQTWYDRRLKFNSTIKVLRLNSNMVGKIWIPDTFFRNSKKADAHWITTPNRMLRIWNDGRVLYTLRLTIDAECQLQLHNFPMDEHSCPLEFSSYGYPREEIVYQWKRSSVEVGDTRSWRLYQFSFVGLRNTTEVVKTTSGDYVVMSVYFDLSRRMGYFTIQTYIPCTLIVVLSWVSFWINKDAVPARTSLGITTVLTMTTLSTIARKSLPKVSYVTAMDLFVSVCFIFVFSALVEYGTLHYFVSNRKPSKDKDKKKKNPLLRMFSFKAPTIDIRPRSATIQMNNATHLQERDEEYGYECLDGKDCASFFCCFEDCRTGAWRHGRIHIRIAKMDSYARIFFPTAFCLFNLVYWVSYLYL

α6β3γ2 GABAAR = conditions: at concentrations higher that 1 μM ref 27; cited from earlier work

Compound: NCCCC(=O)O [GABA, reference compound]
- IL-2 secretion (Jurkat cells [1]; 1 nM): ineffective
- IL-2 secretion (Jurkat cells [1]; 100 nM): significantly reduced secretion of IL-2
- increase in [Ca2+]i (Jurkat cells [2]; 150 mM): fully suppressed
- concentration able to reduce the [Ca2+]i levels (Jurkat cells [2]; Jurkat cells): ≥ 30 mM

Compound: CCOC(=O)c1ncn2c1[C@@H]1CCCN1C(=O)c1cc(OC)ccc1-2 [XHE-III-74EE]
- human liver microsomes % remaining after 1 hour ([3]; 1 hour incubation): 99.2 ± 0.15%
- predicted half-life ([3]; human liver microsomes and S9 fraction): several hours
- Mouse liver microsomes % remaining after 1 hour ([4]; 1 hour incubation): 86.3 ± 0.3%
- predicted half-life ([4]; mouse liver microsomes and S9 fraction): several hours
- human S9 fraction % remaining after 1 hour [5]: 95.6 ± 0.3%
- Mouse S9 fraction % remaining after 1 hour [6]: 98.4 ± 0.4%
- Mouse plasma (stability; row prints no unit or time) ([7]; Table 1 of in vitro metabolic stability): 92.6 ± 0.2
- stability in blood plasma ([7]; at least one hour): stable in blood plasma
- AUC in brain as % of the AUC in blood [8]: 79%
- AUC in lung as % of the blood AUC [8]: 60%
- Cmax in blood versus lung [8]: roughly two times higher in blood than in lung
- Tmax in blood [8]: 10 min
- Tmax in lung [8]: 3 min
- half-life in brain [8]: 36.7 min
- half-life in lung [8]: 17.6 min
- blood concentration, continuous release by implanted minipumps ([9]; implanted minipumps (Discussion)): 27.2 ng/mL
- constant blood concentration at the day of AHR measurement ([9]; implanted minipumps, 20 mg/kg/day for 7 days): 27.2 ± 2.7 ng/g
- cmax ([9]; twice daily i.p. injection): 216 ng/mL
- motor impairment on rotarod (Balb/c mice; 5 mg/kg i.p.): did not impair motorsensory coordination
- motor impairment on rotarod (Balb/c mice; 40 mg/kg i.p.): did cause motor-impairing effects
- methacholine-induced AHR (sRaw), words (Ova S/C Balb/c mice [10]; 20 mg/kg i.p. twice daily for 5 days): reduced methacholine-induced AHR
- methacholine-induced AHR (sRaw), words (Ova S/C Balb/c mice [10]; osmotic pump, 20 mg/kg daily for 7 days): effective in reducing AHR at low concentrations of methacholine
- methacholine-induced AHR (sRaw), words (Ova S/C Balb/c mice [10]; single i.p. 10 mg/kg, 40 minutes prior to analysis): did not alter AHR
- methacholine-induced AHR (sRaw), words (Ova S/C Balb/c mice [10]; single i.p. 20 mg/kg, 40 minutes prior to analysis): did not alter AHR
- airway mucous metaplasia / mucin volume density (Ova S/C Balb/c mice [11]; 20 mg/kg i.p. injections daily for 5 days): did not significantly change airway mucous metaplasia
- airway mucous metaplasia / mucin volume density (Ova S/C Balb/c mice [11]; 20 mg/kg/day via osmotic pump): no change in airway mucous metaplasia
- mucin production (Ova S/C Balb/c mice [11]; acute, single i.p. injection for 40 minutes): did not change mucin production
- airway eosinophilia (Ova S/C Balb/c mice [12]; 20 mg/kg twice i.p. injection daily for 5 days): not effective in reducing airway eosinophilia
- airway eosinophilia (Ova S/C Balb/c mice [12]; 20 mg/kg via osmotic pump): no change in airway eosinophilia
- airway eosinophilia (Ova S/C Balb/c mice [12]; acute, single i.p. injection 20 mg/kg for 40 minutes): not effective in reducing airway eosinophilia
- IL-2 production (Jurkat cells [1]; under similar conditions, without supplemental GABA): did not reduce IL-2 production
- extent of inhibition of PMA/PHA-induced increases in [Ca2+]i (Jurkat cells [2]; Jurkat cells, Fluo-4): partial inhibition
- IC50 (Jurkat cells [2]; read-out: IC50, PMA/PHA-induced increase in [Ca2+]i, Jurkat cells, Fluo-4): 24.3 ± 9.8 nM
- GABA-induced current potentiation (Jurkat cells [13]): 734%
- relaxation of airway smooth muscle contractile force [14]: induced active relaxation
- reported GABAAR subtype selectivity (α4β3γ2 GABAAR): subtype-selective
- reported activity at α6β3γ2 GABAAR (α6β3γ2 GABAAR): some activity

Compound: C[C@@H]1C[C@H]2[C@@H]3CCC4=CC(=O)C=C[C@]4(C)[C@@]3(F)[C@@H](O)C[C@]2(C)[C@@]1(O)C(=O)CO [dexamethasone, reference compound]
- airway mucous metaplasia / mucin volume density (Ova S/C Balb/c mice [11]; single i.p. injection daily for 8 days, 4 mg/kg, p<0.01): significantly decreased mucous metaplasia
- airway eosinophilia (Ova S/C Balb/c mice [12]; 4 mg/kg i.p. daily for 8 days): significantly decreased airway eosinophilia

Compound: CN1C(=O)CN=C(c2ccccc2)c2cc(Cl)ccc21 [diazepam, reference compound]
- motor impairment on rotarod (Balb/c mice; 5 mg/kg i.p.): induced significant motor impairment
